Reference: publication PMC9059958 (RSC Advances, 2019)
Converted amounts (≈) assume the structure as drawn. Values belong to the compound of their own block, whether it stands above or below them.

Experiments:
tet^R E. coli [1] = test: Combination; assay type: cell-based, Escherichia coli; conditions: for Fold enhancement: tetracycline, amphiphile 20 μM, Tet^R E. coli
[2] = Solubility in combination assay; conditions: combination assay medium
E. coli (Tol-) = test: MIC screening; assay type: cell-based; conditions: Escherichia coli
Outline: (§1)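 Broth microdilution. Overnight cultures knocked back to OD600 0.100 and grown at 37 °C to OD600 0.500. Final inoculum 4 × 10^5 CFU mL−1 in cation-adjusted MHII; S. pneumoniae in CA-MHB with 5% LHB; tetR E. coli in LB with 100 μg mL−1 ampicillin. Final DMSO 0.5% v/v. Incubated 18–20 h at 37 °C, then OD600 read. MIC is ≥90% inhibition versus untreated cells. Triplicate wells, repeated on two further plates.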

P. aeruginosa (R:Mero) = test: MIC screening; assay type: cell-based; conditions: Pseudomonas aeruginosa
Outline: as §1

E. coli (WT) = test: MIC screening; assay type: cell-based; conditions: Escherichia coli
Outline: as §1

E. aerogenes (R:Cep) = test: MIC screening; assay type: cell-based, Enterobacter aerogenes; conditions: Klebsiella aerogenes
Outline: as §1

tet^R E. coli [3] = test: Membrane permeability using propidium iodide and FDA; assay type: cell-based, Escherichia coli
Outline: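 tetR E. coli grown overnight with 100 μg mL−1 ampicillin (37 °C, 200 RPM) and knocked back to OD600 0.550. Treated 30 min at half-MIC; Triton X-100 and DMSO controls; DMSO 0.5%. Washed (3000 × g, 5 min) into PBS, then stained with propidium iodide (30 μM) and fluorescein diacetate (60 μM) for 30 min at 37 °C. Washed again and imaged by confocal microscopy.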

HEK-293 cells = test: Mammalian cell cytotoxicity; assay type: cell-based, human; conditions: 1/2 MIC (4: 1 μM; colistin 0.125 μM); 24 hours; XTT
Cos-7 cells = test: Mammalian cell cytotoxicity; assay type: cell-based, simian; conditions: 1/2 MIC; 24 hours; XTT
Outline: (§2)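 HEK-293, HeLa and Cos-7 cells kept in DMEM with 10% FBS and 1% penicillin–streptomycin. Seeded at 3 × 10^4 cells per well and grown 24 h to 80–90% confluence. […] XTT assay: absorbance at 450 nm, 690 nm background. Percent survival versus untreated cells, three replicates, mean ± SD.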

S. aureus 1199B [4] = test: MIC against NorA expressing S. aureus 1199B; assay type: cell-based; conditions: Staphylococcus aureus
Outline: as §1

MRSA (USA100) = test: MIC screening; assay type: cell-based; conditions: Staphylococcus aureus
Outline: as §1

MRSA = test: MIC against MRSA as stated in text; assay type: cell-based; conditions: Staphylococcus aureus
Outline: as §1

S. pneumoniae (control) = test: MIC screening; assay type: cell-based; conditions: Streptococcus pneumoniae
Outline: as §1

S. aureus (control) = test: MIC screening; assay type: cell-based; conditions: Staphylococcus aureus
Outline: as §1

MRSA (USA 300) = test: MIC screening; assay type: cell-based; conditions: Staphylococcus aureus, MRSA|USA300
Outline: as §1

MRSA (control) = test: MIC screening; assay type: cell-based; conditions: Staphylococcus aureus
Outline: as §1

tet^R E. coli [5] = test: Potassium transport; assay type: cell-based, Escherichia coli; conditions: 30 μM
Outline: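 tetR E. coli pelleted at 2000 × g, resuspended in PBS and adjusted to OD 1.300. Stirred suspension monitored with a K+-selective electrode. Multiple test compound concentrations; mV recorded every 30 s for 15 min. [K+] calculated from a calibration curve. Total potassium pool from cells heated at 100 °C for 30 min, set as 100%. Three trials, SD.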

tet^R E. coli [6] = test: MIC against efflux pump expressing tet^R E. coli; assay type: cell-based; conditions: Escherichia coli
Outline: as §1

NorA efflux pump = biological target: T1, NorA efflux pump (Staphylococcus aureus, UniProt P0A0J7); test: Efflux pump inhibition; assay type: cell-based; conditions: read-out: inhibition of NorA activity, lower than for 3 or 4
T1 sequence (P0A0J7 1-388): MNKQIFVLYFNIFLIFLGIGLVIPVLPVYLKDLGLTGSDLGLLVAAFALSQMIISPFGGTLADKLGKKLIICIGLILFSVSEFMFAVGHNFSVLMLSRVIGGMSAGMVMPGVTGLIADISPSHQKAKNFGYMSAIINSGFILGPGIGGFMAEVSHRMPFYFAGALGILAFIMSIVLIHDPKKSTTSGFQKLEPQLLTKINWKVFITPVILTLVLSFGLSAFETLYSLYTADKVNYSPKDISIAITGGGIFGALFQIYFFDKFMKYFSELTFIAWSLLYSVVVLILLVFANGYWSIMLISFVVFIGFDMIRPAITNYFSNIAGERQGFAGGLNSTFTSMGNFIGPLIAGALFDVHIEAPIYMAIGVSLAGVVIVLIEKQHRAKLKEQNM
Outline: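 S. aureus 1199B knocked back to OD600 0.550, then loaded with ethidium bromide (10 μg mL−1) plus 100 μM CCCP in MHII at OD600 1.000 for 20 min at room temperature. Spun, held on ice, warmed 5 min, adjusted to OD600 0.800. Added to wells containing test compound, CCCP or reserpine. Fluorescence read at ex 530/em 600 nm every minute for 20 min. Three runs, SD.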

E. faecalis (VanA) = test: MIC screening; assay type: cell-based, Enterococcus faecalis
Outline: as §1

E. faecalis (control) = test: MIC screening; assay type: cell-based, Enterococcus faecalis
Outline: as §1

[7] = tested on: HEK-293, HeLa and Cos-7 cells; test: Mammalian cell cytotoxicity; assay type: cell-based; conditions: 1/2 MIC; 24 hours; XTT
Outline: as §2

human hepatocytes = test: Human hepatocyte cell viability; assay type: cell-based; conditions: 72 h, read-out: EC50 against human hepatocytes
Outline: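 Human hepatocytes treated with 1–100 μM test compound, or CCCP as control, for 72 h. Survival then determined.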

S. aureus 1199B [8] = test: Membrane permeability using propidium iodide; assay type: cell-based, Staphylococcus aureus; conditions: 0.1% (1.6 mM)
tet^R E. coli [9] = test: Resistance development by sequential culturing; assay type: cell-based, Escherichia coli; conditions: 15 days
Outline: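 Serial passage of tetR E. coli in LB over 15 days, with minocycline as comparator. […] Each day, cells from the second-highest concentration that allowed growth were diluted 1:100 into fresh media at 0.25–4× MIC. Cultures growing above the MIC were passaged on antibiotic-free LB agar and the MIC was redetermined. Mean of three trials.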

[10] = amphiphile at 1/2 MIC, tet^R E. coli

Compound: CC(C)[C@@H]1NC(=O)[C@H](C)OC(=O)[C@@H](C(C)C)NC(=O)[C@@H](C(C)C)OC(=O)[C@H](C(C)C)NC(=O)[C@H](C)OC(=O)[C@@H](C(C)C)NC(=O)[C@@H](C(C)C)OC(=O)[C@H](C(C)C)NC(=O)[C@H](C)OC(=O)[C@@H](C(C)C)NC(=O)[C@@H](C(C)C)OC1=O [Valinomycin, valinomycin]
Fold enhancement (tet^R E. coli [1]): 2 fold
solubility [2]: insoluble at >20 μM

MIC (E. coli (Tol-)): < 0.33 µM
MIC (P. aeruginosa (R:Mero)): > 166 µM
MIC (E. coli (WT)): < 0.33 µM
MIC (E. aerogenes (R:Cep)): < 0.33 µM
Compound: C[C@@H](O)[C@H]1C(=O)N2C(C(=O)O)=C(S[C@@H]3CN[C@H](C(=O)N(C)C)C3)[C@H](C)[C@H]12 [Meropenem, meropenem]

Compound: colistin
concentration that increases membrane permeability (propidium iodide) (tet^R E. coli [3]): ≥ 2 µM
survival of HEK-293 (HEK-293 cells): about 60%
survival of Cos-7 (Cos-7 cells): non-cytotoxic

Compound: CCn1cc(C(=O)O)c(=O)c2cc(F)c(N3CCNCC3)cc21 [Norfloxacin, norfloxacin]
MIC (S. aureus 1199B [4]): 64 µM (≈ 20.4 µg/mL)

MIC (MRSA (USA100)): 1 µM (≈ 1.45 µg/mL)
MIC (MRSA): 1 to 2 µM (≈ 1.45 to 2.9 µg/mL)
MIC (S. pneumoniae (control)): < 0.1 µM
MIC (S. aureus (control)): 0.5 µM (≈ 0.725 µg/mL)
MIC (MRSA (USA 300)): 1 µM (≈ 1.45 µg/mL)
MIC (MRSA (control)): 1 µM (≈ 1.45 µg/mL)
Compound: CN[C@H](CC(C)C)C(=O)N[C@H]1C(=O)N[C@@H](CC(N)=O)C(=O)N[C@H]2C(=O)N[C@H]3C(=O)N[C@H](C(=O)N[C@H](C(=O)O)c4cc(O)cc(O)c4-c4cc3ccc4O)[C@H](O)c3ccc(c(Cl)c3)Oc3cc2cc(c3O[C@@H]2O[C@H](CO)[C@@H](O)[C@H](O)[C@H]2O[C@H]2C[C@](C)(N)[C@H](O)[C@H](C)O2)Oc2ccc(cc2Cl)[C@H]1O [Vancomycin, vancomycin]

Compound: gramicidin-D
K+ release, percent of total potassium pool (tet^R E. coli [5]): 50–60%
Fold enhancement (tet^R E. coli [1]): 1 fold
solubility [2]: insoluble at >20 μM

MIC (tet^R E. coli [6]): 900 ± 50 µM (≈ 400 µg/mL)
Compound: CN(C)[C@@H]1C(O)=C(C(N)=O)C(=O)[C@@]2(O)C(O)=C3C(=O)c4c(O)cccc4[C@@](C)(O)[C@H]3C[C@@H]12 [Tetracycline, tetracycline]

Compound: COC(=O)[C@H]1[C@H]2C[C@@H]3c4[nH]c5cc(OC)ccc5c4CCN3C[C@H]2C[C@@H](OC(=O)c2cc(OC)c(OC)c(OC)c2)[C@@H]1OC [Reserpine, reserpine]
inhibition at 4 µM (NorA efflux pump): ~30%

Compound: CCCCCCCCCC(=O)N[C@@H](Cc1c[nH]c2ccccc12)C(=O)N[C@H](CC(N)=O)C(=O)N[C@@H](CC(=O)O)C(=O)N[C@@H]1C(=O)NCC(=O)N[C@@H](CCCN)C(=O)N[C@@H](CC(=O)O)C(=O)N[C@H](C)C(=O)N[C@@H](CC(=O)O)C(=O)NCC(=O)N[C@H](CO)C(=O)N[C@@H]([C@H](C)CC(=O)O)C(=O)N[C@@H](CC(=O)c2ccccc2N)C(=O)O[C@@H]1C [Daptomycin, daptomycin]
MIC (E. faecalis (VanA)): 2.5 µM (≈ 4.05 µg/mL)
MIC (E. faecalis (control)): 2.5 µM (≈ 4.05 µg/mL)

Compound: N#CC(C#N)=NNc1cccc(Cl)c1 [CCCP, carbonyl cyanide 3-chlorophenylhydrazone]
cytotoxicity [7]: cytotoxic
EC50 (human hepatocytes): 5 µM
FIC index with tetracycline (tet^R E. coli [1]; [10]): 0.75
increase (recovery) in activity of tetracycline (tet^R E. coli [1]; [10]): 4 fold
inhibition at 4 µM (NorA efflux pump): ~30%

Compound: Triton X-100
membrane permeability (propidium iodide) (S. aureus 1199B [8]): increases membrane permeability
membrane permeability (propidium iodide) (tet^R E. coli [3]; 0.1% (1.6 mM)): increases membrane permeability
Fold enhancement (tet^R E. coli [1]): 2 fold

Compound: CN(C)c1ccc(O)c2c1C[C@H]1C[C@H]3[C@H](N(C)C)C(O)=C(C(N)=O)C(=O)[C@@]3(O)C(O)=C1C2=O [minocycline]
resistance development, increase in MIC (tet^R E. coli [9]): 40 fold
